Measurements as given in article PMC8475556 (Oncoimmunology, 2021).
Where two headings read alike, the source gives them in different places. *1 amine or outer side, *2 acyl side, *3 side chain or, on linkers, in order; H or OH if unused. Where a SMILES comes first, the peptide text is derived from it. Bridges are numbered along the chain shown (N, C = ends). Roman numbers before positions name the chains, in order. [ ]: non-standard residue; d: D form. Hexamethylenediamine = C(CCCN[*:2])CCN[*:1]; Dip = N[C@H](C(=O)O)C(c1ccccc1)c1ccccc1; Chg = N[C@H](C(=O)O)C1CCCCC1; NMeA = CN[C@@H](C)C(=O)O

Experiments:
TRAF1 [1] = type: cell-based, human; conditions: 24 h; for effect on TRAF1 levels: RAJI cells, 0.1 nM-10 μM; for IC50: Homo sapiens, Raji, read-out: IC50 for reducing TRAF1
How it was run: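 shCTL RAJI cells were seeded at 2 × 10^5 per well in RPMI 1640 with 10% FCS, 2-ME, glutamine, pen/strep and non-essential amino acids. Test compound was added at 0.1 nM–10 μM (0.1% DMSO final) for 24 h. Staining: Fc block, viability dye, Foxp3-buffer fixation/permeabilisation, rat anti-TRAF1 (clone 1F3) with goat anti-rat PE secondary. TRAF1 dMFI = MFI minus FMO background.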

[2] = test system: TRAF1 in the CD40 signaling complex; type: cell-based, human; conditions: BV6 5 μM
How it was run: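 shCTL or shPKN1 RAJI cells (6 × 10^6) received cycloheximide 3 μg/ml for the indicated times, ± BV6 5 μM, and were lysed in 1% NP-40 with protease/phosphatase inhibitors. For IP1, Protein G magnetic beads were loaded with 0.5 μg anti-CD40 (10 min, RT), then incubated with lysate overnight at 4°C. Unbound material was re-precipitated with 0.5 μg anti-TRAF1 (IP2). Both IPs and lysates were western blotted for TRAF1.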

Mcl-1 = Mcl-1 by flow cytometry in live primary CLL cells after 24 h treatment; type: cell-based, human; conditions: for IC50: Homo sapiens, CLL cell, read-out: IC50 for lowering Mcl-1 (Mcl-1 dMFI)
How it was run: (§1)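 Primary CLL cells were thawed and resuspended at 8 × 10^6 cells/mL in high-glucose complete medium (2.5 g/L total glucose). They were plated at 2 × 10^6 per well on confluent OP9 stroma, rested overnight, then treated 24 h with test compound at 0.1% DMSO final. Staining: Fc block, viability dye, CD19/CD5, Foxp3-buffer fix/perm, then intracellular Bcl-2 BV421 or Mcl-1 AF647. Live CD5+CD19+ gate; dMFI = MFI minus FMO; n = 6 donors, 2 experiments pooled.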

pS6 = pS6 phosphoflow in live primary CLL cells after 24 h treatment; type: cell-based, human; conditions: for IC50: Homo sapiens, CLL cell, read-out: IC50 for decrease in pS6 (dMFI)
PRK1(h) = PRK1(h) (Homo sapiens, UniProt Q16512); experiment: Dose titration of selected inhibitors against PKN1 kinase activity in vitro; type: biochemical
PRK1(h), sequence (Q16512 whole entry): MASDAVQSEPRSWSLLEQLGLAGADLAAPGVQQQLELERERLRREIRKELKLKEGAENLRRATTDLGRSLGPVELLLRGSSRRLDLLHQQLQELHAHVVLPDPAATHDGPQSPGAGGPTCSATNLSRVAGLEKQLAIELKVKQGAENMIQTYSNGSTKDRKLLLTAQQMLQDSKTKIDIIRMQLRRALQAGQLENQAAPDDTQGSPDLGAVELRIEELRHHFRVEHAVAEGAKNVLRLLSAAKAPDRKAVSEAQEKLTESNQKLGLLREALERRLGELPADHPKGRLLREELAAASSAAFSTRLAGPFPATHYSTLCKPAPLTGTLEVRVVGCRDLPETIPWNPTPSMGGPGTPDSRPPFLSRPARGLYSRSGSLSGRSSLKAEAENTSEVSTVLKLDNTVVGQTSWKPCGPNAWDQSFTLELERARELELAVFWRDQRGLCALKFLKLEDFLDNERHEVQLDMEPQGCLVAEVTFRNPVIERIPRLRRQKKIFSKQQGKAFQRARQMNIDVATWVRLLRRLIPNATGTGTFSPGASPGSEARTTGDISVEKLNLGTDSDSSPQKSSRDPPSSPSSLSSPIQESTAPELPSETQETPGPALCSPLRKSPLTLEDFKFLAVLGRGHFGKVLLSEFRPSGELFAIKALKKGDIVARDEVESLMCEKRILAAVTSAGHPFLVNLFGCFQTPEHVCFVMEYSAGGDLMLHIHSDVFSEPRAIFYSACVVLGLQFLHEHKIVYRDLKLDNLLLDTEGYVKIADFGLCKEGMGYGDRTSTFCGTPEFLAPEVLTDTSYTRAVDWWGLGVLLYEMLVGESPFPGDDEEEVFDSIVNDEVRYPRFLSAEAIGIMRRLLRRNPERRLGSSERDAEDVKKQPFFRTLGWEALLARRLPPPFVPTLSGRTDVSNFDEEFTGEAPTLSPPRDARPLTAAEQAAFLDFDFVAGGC

primary CLL cells = experiment: Cell death; type: cell-based, human; conditions: for IC50: Homo sapiens, CLL cell, read-out: IC50 for cell death; for primary CLL cells died: cleaved caspase-3
Bcl-2 = Bcl-2 by flow cytometry in live primary CLL cells after 24 h treatment; type: cell-based, human; conditions: for IC50: Homo sapiens, CLL cell, read-out: IC50 for lowering Bcl-2 (Bcl-2 dMFI)
How it was run: as §1

pNF-κB p65 = pNF-κB p65 phosphoflow in live primary CLL cells after 24 h treatment; type: cell-based, human; conditions: for IC50: Homo sapiens, CLL cell, read-out: IC50 for decrease in pNF-κB p65 (dMFI)
pERK [3] = experiment: pERK phosphoflow in live primary CLL cells after 24 h treatment; type: cell-based, human; conditions: for IC50: Homo sapiens, CLL cell, read-out: IC50 for decrease in pERK (dMFI)
pERK [4] = experiment: pERK by flow cytometry in RAJI cells after 24 h inhibitor treatment; type: cell-based, human
TRAF1 [5] = experiment: TRAF1 by flow cytometry in live primary CLL cells on OP9 after 24 h treatment; type: cell-based, human; conditions: for effect on TRAF1 expression: primary CLL cells, 24 h

`CCCCNc1ncc2c(-c3ccc(CN4CCN(C)CC4)cc3)cn([C@H]3CC[C@H](O)CC3)c2n1` [UNC-2025] was tested, and the “effect on TRAF1 levels” value (TRAF1 [1]) was “increased rather than decreased”.
With `CN[C@@H](C)C(=O)N[C@H](C(=O)N1CCC[C@H]1C(=O)N[C@H](C(=O)NCCCCCCNC(=O)[C@@H](NC(=O)[C@@H]1CCCN1C(=O)[C@@H](NC(=O)[C@H](C)NC)C1CCCCC1)C(c1ccccc1)c1ccccc1)C(c1ccccc1)c1ccccc1)C1CCCCC1` [BV6] (I: H-[NMeA][Chg]P[Dip] / II: H-[NMeA][Chg]P[Dip]; linker I:C-II:C via Hexamethylenediamine) the “cytosolic pool of TRAF1 (IP2)” value ([2]; RAJI cells, cycloheximide) was “not sensitive”, the “CD40 associated TRAF1 protein” value ([2]; shCTL RAJI cells (presence of PKN1), cycloheximide 6 h) was “rescued” and the “CD40 associated TRAF1 protein” value ([2]; shPKN1 RAJI cells (absence of PKN1), cycloheximide) was “partially rescued”.
`CC(=O)c1cnc2ccc(-c3cc(Cl)c(O)c(Cl)c3)nc2c1N[C@H]1CC[C@H](CN(C)C)CC1` [OTSSP167] was tested, and the IC50 (Mcl-1) was 25.7 nM, the IC50 (pS6) was 310 nM and the IC50 (PRK1(h)) was 11 nM. For the same compound, the IC50 (primary CLL cells; 24 h) was 45.9 nM, the “reduction of IC50 for cell death compared to treatment alone” value (primary CLL cells; OTSSP167 with 1 nM venetoclax versus OTSSP167 alone) was 1.9 fold and the cells survived treatment (primary CLL cells; primary CLL cells, suboptimal concentration 50 nM) was 20–50%. The “primary CLL cells died” value (primary CLL cells; suboptimal 10 nM alone, 24 h) was less than 15%, the IC50 (Bcl-2) was 49.8 nM and the IC50 (pNF-κB p65) was 320 nM. The IC50 (pERK [3]) was 1040 nM, the pERK levels (pERK [4]) was “decreased only at the highest levels” and the IC50 (TRAF1 [1]) was 18 nM.
With `Clc1ccc(C2(c3ccc(-c4cn[nH]c4)cc3)CCNCC2)cc1` [AT7867] the “effect on Mcl-1 expression” value (Mcl-1; primary CLL cells) was “did not affect”, the “effect on pS6” value (pS6; primary CLL cells) was “slightly reduced” and the “effect on cell death” value (primary CLL cells; primary CLL cells, 24 h) was “no effect”. The “effect on Bcl-2 expression” value (Bcl-2; primary CLL cells) was “did not affect”, the “effect on levels of pNF-κB” value (pNF-κB p65; primary CLL cells) was “did not affect” and the “effect on pERK” value (pERK [3]; primary CLL cells) was “slightly reduced”. For the same compound, the “effect on TRAF1 expression” value (TRAF1 [5]) was “no effect”.
For `C[C@@H]1CCN(C(=O)CC#N)C[C@@H]1N(C)c1ncnc2[nH]ccc12` [tofacitinib], the “effect on TRAF1 levels” value (TRAF1 [1]) was “minimal effects”.
In the case of `CC1(COc2ccc3c(c2)ncn3-c2ccc3cccc(N4CCC(N)CC4)c3n2)COC1` [crenolanib, Crenolanib], the “effect on TRAF1 levels” value (TRAF1 [1]) is reported as “increased rather than decreased”.
In the case of `CC1(C)CCC(CN2CCN(c3ccc(C(=O)NS(=O)(=O)c4ccc(NCC5CCOCC5)c([N+](=O)[O-])c4)c(Oc4cnc5[nH]ccc5c4)c3)CC2)=C(c2ccc(Cl)cc2)C1` [venetoclax], the IC50 (primary CLL cells; 24 h) is reported as 9.91 nM, the “primary CLL cells died” value (primary CLL cells; suboptimal 1 nM alone, 24 h) is reported as less than 15% and the “decrease of IC50 for cell death compared to treatment alone” value (primary CLL cells; venetoclax with 10 nM OTSSP167 versus venetoclax alone) is reported as 5.8 fold. The “patients whose CLL cells were enriched for TRAF1hi cells after treatment” value (TRAF1 [5]; dose that resulted in approximately 50% death) was 4 of 6 and the “effect on TRAF1 expression” value (TRAF1 [5]) was “lack of effect”.
In the case of `CC(C)NC[C@@H](C(=O)N1CCN(c2ncnc3c2[C@H](C)C[C@H]3O)CC1)c1ccc(Cl)cc1` [ipatasertib, Ipatasertib], the IC50 (TRAF1 [1]) is reported as greater than 10000 nM.
`Cn1ncc(Cl)c1-c1cc(C(=O)N[C@H](CN)Cc2ccc(F)c(F)c2)oc1Cl` [uprosertib, Uprosertib] was tested, and the IC50 (TRAF1 [1]) was 4900 nM.
`CC(C)c1cc(CNc2nc(Nc3cc(C4CC4)[nH]n3)cc(N3CCN(C)CC3)n2)on1` [XL-228] was tested, and the IC50 (Mcl-1) was 2540 nM, the IC50 (pS6) was 1440 nM and the cells survived treatment (primary CLL cells; primary CLL cells, suboptimal concentration 4 μM) was 20–50%. For the same compound, the IC50 (Bcl-2) was 3520 nM, the IC50 (pNF-κB p65) was 2470 nM and the IC50 (pERK [3]) was 2230 nM. The IC50 (TRAF1 [1]) was 2300 nM.
